The record followed here is ChEMBL document CHEMBL3259662 (ACS Med Chem Lett, 2014).

The subject of series [1] is SK-OV-3. The series is described as follows: Cytotoxicity against human SKOV3 cells assessed as cell viability after 48 hrs by neutral red uptake assay. As to conditions: sk-ov-3, 48 h. Type of series: cell-based. The method in brief: (§1)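 Neutral red uptake assay in human cancer lines SK-MEL, KB, BT-549 and SK-OV-3 and in noncancerous mammalian kidney cells VERO and LLC-PK1. The highest tested concentration was 10 μg/mL.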

Series [2] deals with SK-MEL. The series is described as follows: Cytotoxicity against human SK-MEL cells assessed as cell viability after 48 hrs by neutral red uptake assay. Type of series: cell-based. In a few lines:
as §1

Series [3] has as its system KB. The series is described as follows: Cytotoxicity against human KB cells assessed as cell viability after 48 hrs by neutral red uptake assay. Type of series: cell-based. In a few lines:
as §1

The subject of series [4] is Pichia kudriavzevii. The series is described as follows: Antifungal activity against Candida krusei by CLSI method. Type of series: functional, organism-based.
Series [5] relates to LLC-PK1. The series is described as follows: Cytotoxicity against pig LLC-PK1 cells assessed as cell viability after 48 hrs by neutral red uptake assay. The following applies: llc-pk1, 48 h. In kind it is cell-based, Sus scrofa. The method in brief: as §1
The test system of series [6] is Cryptococcus neoformans. The series is described as follows: Antifungal activity against Cryptococcus neoformans ATCC 90113 at 20 ug/ml after 70 to 74 hrs by CLSI method. In kind it is functional, organism-based. In a few lines: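 C. neoformans screened per the CLSI protocol at the highest tested concentration of 20 μg/mL. Compounds showing no activity at this level were scored not active.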

The subject of series [7] is Vero. The series is described as follows: Cytotoxicity against African green monkey Vero cells assessed as cell viability after 48 hrs by neutral red uptake assay. In kind it is cell-based. The following applies: chlorocebus sabaeus. In a few lines: as §1
In series [8] the test system is Nakaseomyces glabratus. The series is described as follows: Antifungal activity against Candida glabrata by CLSI method. Type of series: functional, organism-based.
Series [9] deals with Aspergillus fumigatus. The series is described as follows: Antifungal activity against Aspergillus fumigatus by CLSI method. Type of series: functional, organism-based.
The subject of series [10] is Candida albicans. The series is described as follows: Antifungal activity against Candida albicans by CLSI method. Type of series: functional, organism-based.
Series [11] has as its system Escherichia coli. The series is described as follows: Antibacterial activity against Escherichia coli ATCC 35218 after 16 to 20 hrs by CLSI method. Type of series: functional, organism-based.
For series [12], the system named is BT-549. The series is described as follows: Cytotoxicity against human BT549 cells assessed as cell viability after 48 hrs by neutral red uptake assay. In kind it is cell-based. As to conditions: bt-549, 48 h. The method in brief:
as §1

The nature of series [13]: Selectivity index, ratio of cytotoxicity for human BT549 cells to IC50 for Cryptococcus neoformans ATCC 90113. In kind it is toxicity, cell-based, BT-549. The following applies: read-out: Selectivity Index.
A short description of series [14]: Retention time of the compound by reverse phase HPLC analysis. In kind it is physicochemical. The method in brief:
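Reverse-phase HPLC on a C-18 column (25 cm × 4.6 mm, 5 μM) at 1 mL/min over 40 min. The gradient ran 85−5% with A = 0.1% TFA in H2O and B = 0.1% TFA in CH3CN. Detection was at 220 nm.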

The test system of series [15] is Cryptococcus neoformans. The series is described as follows: Antifungal activity against Cryptococcus neoformans ATCC 90113 after 70 to 74 hrs by CLSI method. In kind it is functional, organism-based. As to conditions: for IC50 / MIC: Cryptococcus neoformans, ATCC 90113. The method in brief: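 Growth inhibition of C. neoformans per the CLSI protocol. […] MIC is the lowest test concentration with no detectable growth. MFC is the lowest concentration killing 100% of the organism.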

Series [16] can be described thus: Selectivity index, ratio of cytotoxicity for human SK-MEL cells to IC50 for Cryptococcus neoformans ATCC 90113. Type of series: toxicity, cell-based. As to conditions: read-out: Selectivity Index.
Series [17] can be described thus: Selectivity index, ratio of cytotoxicity for human SKOV3 cells to IC50 for Cryptococcus neoformans ATCC 90113. In kind it is toxicity, cell-based, SK-OV-3. The following applies: read-out: Selectivity Index.
Series [18] can be described thus: Selectivity index, ratio of cytotoxicity for African green monkey Vero cells to IC50 for Cryptococcus neoformans ATCC 90113. Type of series: toxicity, cell-based. As to conditions: read-out: Selectivity Index.
Series [19] can be described thus: Selectivity index, ratio of cytotoxicity for human KB cells to IC50 for Cryptococcus neoformans ATCC 90113. Type of series: toxicity, cell-based. As to conditions: read-out: Selectivity Index.
A short description of series [20]: Selectivity index, ratio of cytotoxicity for pig LLC-PK1 cells to IC50 for Cryptococcus neoformans ATCC 90113. In kind it is toxicity, cell-based. The following applies: read-out: Selectivity Index.

≈ marks a conversion by molar mass, not a printed value. Calls of active or inactive are those of the source. The rule behind the calls is not given here. Peptide text beside a SMILES is read from it. * marks the point of attachment. Boc = CC(C)(C)OC(=O)*; NHBn = c1ccc(CN*)cc1 A value given as a limit tells only on which side of the number the result lay.

Turning to `COC(=O)[C@H](CCCNC(=N)N)NC(=O)[C@H](Cc1c[nH]c(-c2ccccc2)n1)NC(=O)[C@@H](N)CCCNC(=N)N`, the Activity in [1], in [2], in series [3], in series [5], in series [7] and in series [12] was greater than 10 µg/mL each time. The result in series [4], in series [6], in [8], in [9], in series [10] and in series [11] was inactive.
With `COc1ccc(-c2nc(C[C@H](NC(=O)[C@H](CCCNC(=N)N)NC(=O)OC(C)(C)C)C(=O)N[C@@H](CCCNC(=N)N)C(=O)NCc3ccccc3)c[nH]2)cc1`, the selectivity ratio in [13], in series [16], in [17], in series [18], in series [19] and in series [20] was greater than 14.7 in each case. In series [14], this compound came in with a Retention_time of 18.93 min. In addition, the Activity in [1], in series [2], in series [3], in series [5], in series [7] and in [12] was greater than 10 µg/mL throughout. In addition, in series [15], the MFC100 worked out at 5 µg/mL (≈ 6.55 µM). In series [15], this compound came in with an IC50 of 0.68 µg/mL (≈ 0.891 µM). Also, in [15], the lowest concentration to inhibit growth (MIC) was 2.5 µg/mL (≈ 3.28 µM). In addition, the outcome in [4], in series [8], in [9], in [10] and in series [11] was inactive.
In the case of `CC(C)(C)OC(=O)N[C@@H](CCCNC(=N)N)C(=O)N[C@@H](Cc1c[nH]cn1)C(=O)N[C@@H](CCCNC(=N)N)C(=O)NCc1ccccc1` (Boc-Arg-His-Arg-NHBn), the selectivity ratio in series [13], in series [16], in series [17], in series [18], in series [19] and in series [20] was greater than 1.8 throughout. The compound also came in with a Retention_time in series [14] of 16.41 min. For the same compound, the Activity in series [1], in [2], in [3], in series [5], in series [7] and in series [12] was greater than 10 µg/mL throughout. Moreover, the MFC100 in series [15] stood at 10 µg/mL (≈ 15.2 µM). This compound also came in with an IC50 in series [15] of 5.35 µg/mL (≈ 8.15 µM). Also, the MIC in series [15] was determined as 10 µg/mL (≈ 15.2 µM). For the same compound, the result in series [4], in series [8], in series [9], in series [10] and in series [11] was inactive.
With `CC(C)(C)OC(=O)N[C@@H](CCCNC(=N)N)C(=O)N[C@@H](Cc1c[nH]c(-c2ccccc2)n1)C(=O)N[C@@H](CCCNC(=N)N)C(=O)NCc1ccccc1`, the selectivity ratio in [13], in series [16], in [17], in series [18], in series [19] and in series [20] was greater than 14.9 in each case. This compound also returned a Retention_time in series [14] of 17.63 min. In addition, the Activity in series [1], in [2], in series [3], in series [5], in series [7] and in series [12] was greater than 10 µg/mL in each case. Further, in series [15], the MFC100 came out at 1.25 µg/mL (≈ 1.71 µM). In series [15], this compound yielded an IC50 of 0.67 µg/mL (≈ 0.914 µM). Also, the MIC in series [15] came to 1.25 µg/mL (≈ 1.71 µM). The outcome in series [4], in [8], in series [9], in series [10] and in series [11] was inactive.
Turning to `Cc1ccc(-c2nc(C[C@H](NC(=O)[C@H](CCCNC(=N)N)NC(=O)OC(C)(C)C)C(=O)N[C@@H](CCCNC(=N)N)C(=O)NCc3ccccc3)c[nH]2)cc1`, the selectivity ratio in [13], in series [16], in series [17], in series [18], in series [19] and in series [20] was greater than 4.6 in each case. This compound also displayed a Retention_time in series [14] of 19.41 min. Besides, the Activity in [1], in [2], in [3], in series [5], in series [7] and in [12] was greater than 10 µg/mL in each case. The compound also yielded an MFC100 in [15] of 2.5 µg/mL (≈ 3.35 µM). Besides, the IC50 in series [15] is 2.15 µg/mL (≈ 2.88 µM). It took 2.5 µg/mL (≈ 3.35 µM) to inhibit growth in [15] (MIC). The result in series [4], in series [8], in series [9], in series [10] and in series [11] was inactive.
Consider `COC(=O)[C@H](CCCNC(=N)N)NC(=O)[C@H](Cc1c[nH]c(-c2ccc(C(C)(C)C)cc2)n1)NC(=O)[C@H](CCCNC(=N)N)NC(=O)OC(C)(C)C`, for which the selectivity ratio in series [13], in [16], in [17], in series [18], in series [19] and in [20] was greater than 14.1 throughout. This compound had a Retention_time in series [14] of 20.91 min. In addition, the Activity in [1], in series [2], in series [3], in series [5], in series [7] and in series [12] was greater than 10 µg/mL throughout. In series [15], this compound showed an MFC100 of 1.25 µg/mL (≈ 1.75 µM). Besides, in series [15], the IC50 is 0.71 µg/mL (≈ 0.995 µM). In series [15], this compound registered an MIC of 1.25 µg/mL (≈ 1.75 µM). Further, the outcome in [4], in series [8], in [9], in series [10] and in [11] was inactive.
With `COC(=O)[C@H](CCCNC(=N)N)NC(=O)[C@H](Cc1c[nH]c(-c2ccc(C)cc2)n1)NC(=O)[C@@H](N)CCCNC(=N)N`, the Activity in [1], in series [2], in series [3], in [5], in [7] and in series [12] was greater than 10 µg/mL in each case. The compound also came in with an IC50 in [15] of 19.7 µg/mL (≈ 34.5 µM). The outcome in [4], in series [6], in series [8], in series [9], in series [10] and in series [11] was inactive.
In the case of `N=C(N)NCCC[C@H](NC(=O)[C@H](Cc1c[nH]cn1)NC(=O)[C@@H](N)CCCNC(=N)N)C(=O)NCc1ccccc1` (H-Arg-His-Arg-NHBn), the Activity in series [1], in series [2], in series [3], in series [5], in series [7] and in series [12] was greater than 10 µg/mL in each case. The outcome in [4], in series [6], in series [8], in [9], in [10] and in series [11] was inactive.
